Values after ≈ are worked out from the molar mass of the structure shown.
How the values were obtained:
Type in all cases: functional
Staphylococcus aureus = assay: Antibacterial activity against Staphylococcus aureus ATCC 29213
Helicobacter pylori [1] = assay: Antibacterial activity against Helicobacter pylori ATCC 700392
Summary of the method: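 Agar dilution per CLSI. Wild-type H. pylori ATCC 700392 (CB1531). Drugs prepared from 100× stocks as 2-fold dilutions in Mueller–Hinton agar with aged (≥2 weeks) sheep blood (5% v/v). Combinations were at 1:1 molar ratio. MIC read after 5 days at 35 °C under microaerobic atmosphere from a campylobacter gas-generating system.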

Clostridioides difficile [2] = assay: Antibacterial activity against Clostridioides difficile ATCC 9689
Helicobacter pylori [3] = assay: Antibacterial activity against rifampicin resistant Helicobacter pylori harboring rpoBL525I/D530N mutant
Clostridioides difficile [4] = assay: Antibacterial activity against rifampicin-resistant Clostridioides difficile harboring rpoBQ489K mutant
Clostridioides difficile [5] = assay: Antibacterial activity against Clostridioides difficile BAA 1382
Helicobacter pylori [6] = assay: Antibacterial activity against Helicobacter pylori infected in C57/BL6 mouse assessed as bacterial load in stomach at 1 mg/kg administered twice daily via oral gavage starting from 7 days post inoculation and administered for 7 days in presence of 10 mg/kg clarithromycin and 20 mg/kg amoxicillin (reference value: 5.25 log10CFU); conditions: time 7 day

Structure (SMILES)	MIC (Staphylococcus aureus)	MIC (Helicobacter pylori [1])	MIC (Clostridioides difficile [2])	MIC (Helicobacter pylori [3])	MIC (Clostridioides difficile [4])	MIC (Clostridioides difficile [5])	Activity (Helicobacter pylori [6])
CO[C@H]1/C=C/O[C@@]2(C)Oc3c(C)c(O)c4c(c3C2=O)C2=NC3(CCN(CC5(C)Cn6cc([N+](=O)[O-])nc6O5)CC3)NC2=C(NC(=O)/C(C)=C\C=C\[C@H](C)[C@H](O)[C@@H](C)[C@@H](O)[C@@H](C)[C@H](OC(C)=O)[C@@H]1C)C4=O (stereo partly specified)	0.03 µg/mL (≈ 0.0309 µM)	0.03 µg/mL (≈ 0.0309 µM)					
CO[C@H]1/C=C/O[C@@]2(C)Oc3c(C)c(O)c4c(=O)c(c5oc6cc(N7CCN(c8ccc(OCC9(C)Cn%10cc([N+](=O)[O-])nc%10O9)cc8)CC7)cc(O)c6nc-5c4c3C2=O)NC(=O)/C(C)=C\C=C\[C@H](C)[C@H](O)[C@@H](C)[C@@H](O)[C@@H](C)[C@H](OC(C)=O)[C@@H]1C (stereo partly specified)	< 0.008 µg/mL	0.06 µg/mL (≈ 0.0518 µM)	0.03 µg/mL (≈ 0.0259 µM)				
CO[C@H]1/C=C/O[C@@]2(C)Oc3c(C)c(O)c4c(O)c(c(/C=N/N5CCN(CCn6c([N+](=O)[O-])cnc6C)CC5)c(O)c4c3C2=O)NC(=O)/C(C)=C\C=C\[C@H](C)[C@H](O)[C@@H](C)[C@@H](O)[C@@H](C)[C@H](OC(C)=O)[C@@H]1C	0.03 µg/mL (≈ 0.0312 µM)	0.25 µg/mL (≈ 0.26 µM)	0.002 µg/mL (≈ 0.00208 µM)	2 µg/mL (≈ 2.08 µM)	2 µg/mL (≈ 2.08 µM)	0.0005 µg/mL (≈ 0.00052 µM)	
CO[C@H]1/C=C/O[C@@]2(C)Oc3c(C)c(O)c4c(O)c(c(N5CCN(Cc6ccc(OCC7Cn8cc([N+](=O)[O-])nc8O7)cc6)CC5)c(O)c4c3C2=O)NC(=O)/C(C)=C\C=C\[C@H](C)[C@H](O)[C@@H](C)[C@@H](O)[C@@H](C)[C@H](OC(C)=O)[C@@H]1C (stereo partly specified)	< 0.004 µg/mL	0.25 µg/mL (≈ 0.237 µM)					
C[C@]1(COc2ccc(N3CCC(Oc4ccc(OC(F)(F)F)cc4)CC3)cc2)Cn2cc([N+](=O)[O-])nc2O1	> 32 µg/mL	2 µg/mL (≈ 3.74 µM)	> 16 µg/mL				
CO[C@H]1/C=C/O[C@@]2(C)Oc3c(C)c(O)c4c(O)c(c(N5CCN(c6ccc(OCC7(C)Cn8cc([N+](=O)[O-])nc8O7)cc6)CC5)c(O)c4c3C2=O)NC(=O)/C(C)=C\C=C\[C@H](C)[C@H](O)[C@@H](C)[C@@H](O)[C@@H](C)[C@H](OC(C)=O)[C@@H]1C (stereo partly specified)	0.015 µg/mL (≈ 0.0142 µM)	1 µg/mL (≈ 0.948 µM)	0.03 µg/mL (≈ 0.0284 µM)				
CO[C@H]1/C=C/O[C@@]2(C)Oc3c(C)c(O)c4c(=O)c(c5oc6cc(N7CCN(CC(C)C)CC7)cc(O)c6nc-5c4c3C2=O)NC(=O)/C(C)=C\C=C\[C@H](C)[C@H](O)[C@@H](C)[C@@H](O)[C@@H](C)[C@H](OC(C)=O)[C@@H]1C [RIFALAZIL]	0.004 µg/mL (≈ 0.00425 µM)	0.002 µg/mL (≈ 0.00213 µM)	0.001 µg/mL (≈ 0.00106 µM)				
CO[C@H]1/C=C/O[C@@]2(C)Oc3c(C)c(O)c4c(c3C2=O)C2=NC3(CCN(Cc5ccc(CO[C@@H]6COc7nc([N+](=O)[O-])cn7C6)cc5)CC3)NC2=C(NC(=O)/C(C)=C\C=C\[C@H](C)[C@H](O)[C@@H](C)[C@@H](O)[C@@H](C)[C@H](OC(C)=O)[C@@H]1C)C4=O	0.03 µg/mL (≈ 0.0278 µM)	0.03 µg/mL (≈ 0.0278 µM)	0.001 µg/mL (≈ 0.000927 µM)				
COc1ccc2[nH]c([S+]([O-])Cc3ncc(C)c(OC)c3C)nc2c1 (stereo unspecified) [OMEPRAZOLE]							1.7 log10CFU
CO[C@H]1/C=C/O[C@@]2(C)Oc3c(C)c(O)c4c(O)c(c(N5CCN(Cc6ccc(CO[C@@H]7COc8nc([N+](=O)[O-])cn8C7)cc6)CC5)c(O)c4c3C2=O)NC(=O)/C(C)=C\C=C\[C@H](C)[C@H](O)[C@@H](C)[C@@H](O)[C@@H](C)[C@H](OC(C)=O)[C@@H]1C	< 0.008 µg/mL	0.5 µg/mL (≈ 0.468 µM)	0.008 µg/mL (≈ 0.00748 µM)				
CO[C@H]1/C=C/O[C@@]2(C)Oc3c(C)c(O)c4c(O)c(c(N5CCN(CC6(C)Cn7cc([N+](=O)[O-])nc7O6)CC5)c(O)c4c3C2=O)NC(=O)/C(C)=C\C=C\[C@H](C)[C@H](O)[C@@H](C)[C@@H](O)[C@@H](C)[C@H](OC(C)=O)[C@@H]1C (stereo partly specified)	0.008 µg/mL (≈ 0.00831 µM)	0.25 µg/mL (≈ 0.26 µM)	0.001 µg/mL (≈ 0.00104 µM)				
CO[C@H]1/C=C/O[C@@]2(C)Oc3c(C)c(O)c4c(O)c(c5c(nc6ccc(CCC(=O)N7CCN(CCn8c([N+](=O)[O-])cnc8C)CC7)cn65)c4c3C2=O)NC(=O)/C(C)=C\C=C\[C@H](C)[C@H](O)[C@@H](C)[C@@H](O)[C@@H](C)[C@H](OC(C)=O)[C@@H]1C		1 µg/mL (≈ 0.939 µM)	0.004 µg/mL (≈ 0.00376 µM)	> 8 µg/mL	4 µg/mL (≈ 3.76 µM)	0.004 µg/mL (≈ 0.00376 µM)	
CO[C@H]1/C=C/O[C@@]2(C)Oc3c(C)c(O)c4c(O)c(c(N5CCN(CCn6c([N+](=O)[O-])cnc6C)CC5)c(O)c4c3C2=O)NC(=O)/C(C)=C\C=C\[C@H](C)[C@H](O)[C@@H](C)[C@@H](O)[C@@H](C)[C@H](OC(C)=O)[C@@H]1C	< 0.015 µg/mL	0.06 µg/mL (≈ 0.0642 µM)	0.00025 µg/mL (≈ 0.000267 µM)			0.00025 µg/mL (≈ 0.000267 µM)	
CO[C@H]1/C=C/O[C@@]2(C)Oc3c(C)c(O)c4c(O)c(c(N5CCN(C(=O)c6ccc(OCC7(C)Cn8cc([N+](=O)[O-])nc8O7)cc6)CC5)c(O)c4c3C2=O)NC(=O)/C(C)=C\C=C\[C@H](C)[C@H](O)[C@@H](C)[C@@H](O)[C@@H](C)[C@H](OC(C)=O)[C@@H]1C (stereo partly specified)	0.25 µg/mL (≈ 0.231 µM)	4 µg/mL (≈ 3.69 µM)					
CO[C@H]1/C=C/O[C@@]2(C)Oc3c(C)c(O)c4c(c3C2=O)C2=NC3(CCN(CC5Cn6cc([N+](=O)[O-])nc6O5)CC3)NC2=C(NC(=O)/C(C)=C\C=C\[C@H](C)[C@H](O)[C@@H](C)[C@@H](O)[C@@H](C)[C@H](OC(C)=O)[C@@H]1C)C4=O (stereo partly specified)	0.015 µg/mL (≈ 0.0157 µM)	0.06 µg/mL (≈ 0.0626 µM)					
CO[C@H]1/C=C/O[C@@]2(C)Oc3c(C)c(O)c4c(=O)c(c5oc6cc(N7CCN(CCn8c([N+](=O)[O-])cnc8C)CC7)cc(O)c6nc-5c4c3C2=O)NC(=O)/C(C)=C\C=C\[C@H](C)[C@H](O)[C@@H](C)[C@@H](O)[C@@H](C)[C@H](OC(C)=O)[C@@H]1C	< 0.03 µg/mL	0.004 µg/mL (≈ 0.00385 µM)	0.002 µg/mL (≈ 0.00193 µM)	0.5 µg/mL (≈ 0.482 µM)	2 µg/mL (≈ 1.93 µM)	0.001 µg/mL (≈ 0.000963 µM)	
CO[C@H]1/C=C/O[C@@]2(C)Oc3c(C)c(O)c4c(O)c(c5c(nc6cc(C)ccn65)c4c3C2=O)NC(=O)/C(C)=C\C=C\[C@H](C)[C@H](O)[C@@H](C)[C@@H](O)[C@@H](C)[C@H](OC(C)=O)[C@@H]1C [RIFAXIMIN]	0.06 µg/mL (≈ 0.0763 µM)	1 µg/mL (≈ 1.27 µM)	0.004 µg/mL (≈ 0.00509 µM)				
CO[C@H]1/C=C/O[C@@]2(C)Oc3c(C)c(O)c4c(O)c(c(N5CCN(C(=O)CO[C@@H]6COc7nc([N+](=O)[O-])cn7C6)CC5)c(O)c4c3C2=O)NC(=O)/C(C)=C\C=C\[C@H](C)[C@H](O)[C@@H](C)[C@@H](O)[C@@H](C)[C@H](OC(C)=O)[C@@H]1C	2 µg/mL (≈ 1.99 µM)	4 µg/mL (≈ 3.97 µM)					
CO[C@H]1/C=C/O[C@@]2(C)Oc3c(C)c(O)c4c(c3C2=O)C2=NC3(CCN(CC(=O)Nc5ncc([N+](=O)[O-])s5)CC3)NC2=C(NC(=O)/C(C)=C\C=C\[C@H](C)[C@H](O)[C@@H](C)[C@@H](O)[C@@H](C)[C@H](OC(C)=O)[C@@H]1C)C4=O		0.004 µg/mL (≈ 0.0041 µM)	0.001 µg/mL (≈ 0.00102 µM)				
O=[N+]([O-])c1cn2c(n1)OC[C@@H](OCc1ccc(OC(F)(F)F)cc1)C2 [PRETOMANID]	> 32 µg/mL	2 µg/mL (≈ 5.57 µM)	16 µg/mL (≈ 44.5 µM)				

Source: ChEMBL document CHEMBL5131497, “Design, Synthesis, and Characterization of TNP-2198, a Dual-Targeted Rifamycin-Nitroimidazole Conjugate with Potent Activity against Microaerophilic and Anaerobic Bacterial Pathogens” (J Med Chem, 2022)
